Experimental data reported in ChEMBL document CHEMBL1154383, “Novel biphenylcarboxylic acid peroxisome proliferator-activated receptor (PPAR) delta selective antagonists” (Bioorg Med Chem Lett, 2009).
Active and inactive are the calls of the source. The calls are words filed in the database; no cut-off is given here.

Experiments:
[1] = molecular target: T1, Peroxisome proliferator-activated receptor delta (Homo sapiens, UniProt Q03181); assay: Agonist activity at PPARdelta receptor expressed in HEK293 cells co-transfected with GAL4 by transactivation assay; type: functional, cell-based
T1 sequence (Q03181 whole entry): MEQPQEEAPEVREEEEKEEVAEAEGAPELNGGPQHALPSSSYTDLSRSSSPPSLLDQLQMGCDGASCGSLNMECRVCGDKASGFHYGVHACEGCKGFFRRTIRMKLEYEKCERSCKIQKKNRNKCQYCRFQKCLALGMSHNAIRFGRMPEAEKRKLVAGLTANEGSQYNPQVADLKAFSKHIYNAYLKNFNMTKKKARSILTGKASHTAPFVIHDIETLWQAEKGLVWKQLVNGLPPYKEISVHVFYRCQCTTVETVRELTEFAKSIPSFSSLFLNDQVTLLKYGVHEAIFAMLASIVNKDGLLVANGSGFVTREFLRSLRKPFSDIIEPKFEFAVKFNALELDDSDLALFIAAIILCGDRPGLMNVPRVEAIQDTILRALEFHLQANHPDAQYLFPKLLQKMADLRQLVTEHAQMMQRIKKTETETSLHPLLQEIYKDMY

[2] = molecular target: T2, Peroxisome proliferator-activated receptor alpha (Homo sapiens, UniProt Q07869); assay: Agonist activity at PPARalpha receptor expressed in HEK293 cells co-transfected with GAL4 by transactivation assay; type: functional, cell-based
T2 sequence (Q07869 whole entry): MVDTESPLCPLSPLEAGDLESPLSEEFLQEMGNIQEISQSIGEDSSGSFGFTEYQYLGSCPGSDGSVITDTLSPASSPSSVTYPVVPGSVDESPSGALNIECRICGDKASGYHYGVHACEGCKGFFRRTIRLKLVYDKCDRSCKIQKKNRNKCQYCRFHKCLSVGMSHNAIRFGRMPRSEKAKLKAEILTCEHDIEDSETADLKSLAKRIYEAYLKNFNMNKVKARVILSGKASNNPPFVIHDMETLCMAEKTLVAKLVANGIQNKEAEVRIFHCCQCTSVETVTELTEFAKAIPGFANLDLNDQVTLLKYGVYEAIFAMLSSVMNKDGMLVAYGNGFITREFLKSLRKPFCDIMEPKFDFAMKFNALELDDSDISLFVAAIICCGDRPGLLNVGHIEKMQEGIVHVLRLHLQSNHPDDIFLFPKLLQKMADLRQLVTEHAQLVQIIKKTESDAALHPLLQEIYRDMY
Procedure, shortened: (§1)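 GAL4-PPARα chimeric receptor transfected into HEK293 cells; cell-based transactivation (agonist mode). Output is EC50, plus % efficacy relative to the positive control fenofibric acid for PPARα.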

[3] = molecular target: T3, Peroxisome proliferator-activated receptor alpha (Homo sapiens) (UniProt Q07869); assay: Agonist activity at PPARalpha receptor expressed in HEK293 cells co-transfected with GAL4 by transactivation assay relative to […]; type: functional, cell-based; procedure, shortened: as §1
T3 sequence (whole entry): T2 sequence (Q07869 whole entry)

[4] = molecular target: T2, Peroxisome proliferator-activated receptor alpha; assay: (§2) Agonist activity at PPARalpha receptor expressed in HEK293 cells co-transfected with GAL4 at 1 uM by transactivation assay; type: functional, cell-based
[5] = molecular target: T4, Peroxisome proliferator-activated receptor gamma (Homo sapiens) (UniProt P37231); assay: Antagonist activity at PPARgamma co-transfected with GAL4-PPAR fusion protein assessed as inhibition of TIPP703-induced response up to 10 uM by luciferase reporter gene assay; type: functional
T4 sequence (whole entry): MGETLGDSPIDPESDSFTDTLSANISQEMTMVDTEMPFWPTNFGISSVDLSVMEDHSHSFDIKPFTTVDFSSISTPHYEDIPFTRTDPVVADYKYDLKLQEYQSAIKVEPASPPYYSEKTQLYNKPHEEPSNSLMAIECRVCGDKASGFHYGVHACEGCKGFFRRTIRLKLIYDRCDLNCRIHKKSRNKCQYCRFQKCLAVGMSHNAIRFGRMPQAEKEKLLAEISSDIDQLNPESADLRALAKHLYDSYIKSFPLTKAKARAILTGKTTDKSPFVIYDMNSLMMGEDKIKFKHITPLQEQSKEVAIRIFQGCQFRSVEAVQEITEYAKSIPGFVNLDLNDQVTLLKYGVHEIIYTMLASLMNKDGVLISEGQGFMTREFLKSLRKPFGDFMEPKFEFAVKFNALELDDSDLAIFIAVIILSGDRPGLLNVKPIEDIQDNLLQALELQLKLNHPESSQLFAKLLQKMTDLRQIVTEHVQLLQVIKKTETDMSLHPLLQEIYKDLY
Procedure, shortened: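 Cells expressing GAL4-PPARα or GAL4-PPARγ chimeras were stimulated with the agonist TIPP-703, with or without co-treatment at 0.1, 1 or 10 µM. Antagonism was read as dose-dependent reduction of the induced transactivation signal.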

[6] = molecular target: T4, Peroxisome proliferator-activated receptor gamma (Homo sapiens); assay: Agonist activity at PPARgamma receptor expressed in HEK293 cells co-transfected with GAL4 at 10 uM by transactivation assay; type: functional, cell-based
[7] = molecular target: T3, Peroxisome proliferator-activated receptor alpha (Homo sapiens); assay: Antagonist activity at PPARalpha co-transfected with GAL4-PPAR fusion protein assessed as inhibition of TIPP703-induced response up to 10 uM by luciferase reporter gene assay; type: functional
Procedure, shortened: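 Antagonist mode in the GAL4-PPAR chimera system. Cells were stimulated with the agonist TIPP-703, with or without three added test concentrations. Inhibition of the agonist-elicited reporter signal was assessed for dose dependence.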

[8] = molecular target: T1, Peroxisome proliferator-activated receptor delta; assay: Antagonist activity at PPARdelta co-transfected with GAL4-PPAR fusion protein assessed as inhibition of GW-501516-induced response by luciferase reporter gene assay; type: functional
[9] = molecular target: T3, Peroxisome proliferator-activated receptor alpha (Homo sapiens); assay: Agonist activity at PPARalpha receptor expressed in HEK293 cells co-transfected with GAL4 up to 10 uM by transactivation assay; type: functional, cell-based
Procedure, shortened: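 HEK293 cells transfected with GAL4-PPAR chimeric receptors (PPARα, δ or γ) in a cell-based transactivation assay. Results given as EC50 and % efficacy relative to a subtype positive control: fenofibric acid for PPARα, GW501516 for PPARδ, ciglitazone for PPARγ.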

[10] = molecular target: T3, Peroxisome proliferator-activated receptor alpha (Homo sapiens); assay: as §2; type: functional, cell-based
[11] = molecular target: Peroxisome proliferator-activated receptor delta (Homo sapiens) (UniProt Q03181); assay: Antagonist activity at PPARdelta co-transfected with GAL4-PPAR fusion protein assessed as inhibition of GW501516-induced response by luciferase reporter gene assay
[12] = molecular target: T5, Peroxisome proliferator-activated receptor delta (Homo sapiens) (UniProt Q03181); assay: Agonist activity at PPARdelta receptor expressed in HEK293 cells co-transfected with GAL4 at 1 uM by transactivation assay; type: functional, cell-based
T5 sequence (whole entry): T1 sequence (Q03181 whole entry)

[13] = molecular target: T5, Peroxisome proliferator-activated receptor delta (Homo sapiens); assay: Agonist activity at PPARdelta receptor expressed in HEK293 cells co-transfected with GAL4 at 10 uM by transactivation assay; type: functional, cell-based
[14] = molecular target: T6, Peroxisome proliferator-activated receptor gamma (Homo sapiens, UniProt P37231); assay: Agonist activity at PPARgamma receptor expressed in HEK293 cells co-transfected with GAL4 by transactivation assay
T6 sequence (P37231 whole entry): T4 sequence (whole entry)

[15] = molecular target: T6, Peroxisome proliferator-activated receptor gamma

Row | EC50 [1] [nM] | EC50 [2] [nM] | Efficacy [3] [%] | Activity [6] | Activity [9] | Activity [10] | Compound | further results
1 | 14 | 120 | 100 | – | – | – | CCCCOc1ccc(-c2ccc(C)c(C(=O)O)c2)cc1CNC(=O)c1ccc(C(F)(F)F)cc1F | –
2 | 170 | – | – | inactive | inactive | – | CCCCOc1ccc(-c2ccc(C(=O)O)cc2)cc1CNC(=O)c1ccc(C(F)(F)F)cc1F | EC50 [4]: Not Active; Activity [5]: inactive; Activity [7]: inactive; IC50 [8]: 68 nM
3 | – | – | – | inactive | inactive | inactive | CCCCOc1ccc(-c2ccccc2C(=O)O)cc1CNC(=O)c1ccc(C(F)(F)F)cc1F | Activity [11]: inactive; Activity [12]: inactive
4 | – | – | – | inactive | inactive | inactive | CCCCOc1ccc(-c2ccc(C(=O)O)o2)cc1CNC(=O)c1ccc(C(F)(F)F)cc1F | Activity [13]: inactive; Activity [11]: inactive; Activity [12]: inactive
5 | 53 | – | – | – | – | inactive | CCCCOc1ccc(-c2ccc(C(=O)O)cc2F)cc1CNC(=O)c1ccc(C(F)(F)F)cc1F | –
6 | 29 | 790 | 100 | – | – | – | CCCCOc1ccc(-c2cccc(C(=O)O)c2)cc1CNC(=O)c1ccc(C(F)(F)F)cc1F | –
7 | – | – | – | inactive | inactive | inactive | CCCCOc1ccc(-c2ccc(C(=O)O)cn2)cc1CNC(=O)c1ccc(C(F)(F)F)cc1F | Activity [13]: inactive; Activity [11]: inactive; Activity [12]: inactive
8 | 45 | 3000 | 100 | – | – | – | CCCCOc1ccc(-c2ccc(C(=O)O)c(C)c2)cc1CNC(=O)c1ccc(C(F)(F)F)cc1F | –
9 | 4.9 | 570 | 100 | – | – | – | CCCCOc1ccc(-c2cc(C(=O)O)ccc2C)cc1CNC(=O)c1ccc(C(F)(F)F)cc1F | –

Row | Compound | EC50 [1] [nM] | EC50 [2] [nM] | Efficacy [3] [%] | Activity [6] | Activity [9] | Activity [10] | further results
10 | CCCCOc1ccc(C[C@H](CC)C(=O)O)cc1CNC(=O)c1ccc(C(F)(F)F)cc1F | 0.72 | 240 | – | – | – | – | EC50 [14]: 1400 nM
11 | CCCCOc1ccc(-c2ccc(C(=O)O)cc2C)cc1CNC(=O)c1ccc(C(F)(F)F)cc1F | – | – | – | – | – | inactive | IC50 [15]: 10 nM
12 | CCCCOc1ccc(-c2cccc(C(=O)O)c2C)cc1CNC(=O)c1ccc(C(F)(F)F)cc1F | 1.6 | 130 | 100 | – | – | – | –
13 | CCCCOc1ccc(-c2ccc(C(=O)O)nc2)cc1CNC(=O)c1ccc(C(F)(F)F)cc1F | 400 | – | – | – | – | inactive | –
